Activity calls are given as the source filed them. No cut-off for these calls is given here.

Series [1] relates to HCT-8. The series is described as follows: Antiproliferative activity against human HCT8 cells assessed as inhibition of cell proliferation at 0.25 uM dosed 1 hr after NO scavenger carboxy-PTIO treatment and measured after 24 hrs by MTT assay. It is filed as functional. A general note: Formazan colour is commonly taken as a measure of viable cells.
Series [2] deals with RAC-alpha serine/threonine-protein kinase (Homo sapiens) (UniProt P31749). The series is described as follows: Inhibition of AKT protein phosphorylation in human HCT8 cells at 0.25 to 1 uM incubated for 24 hrs by Western blotting method. It is filed as cell-based. Conditions: HCT-8. In short, it runs like this: (§1)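 Cells (1 x 10^6) grown 24 h in 6 cm dishes, then exposed in duplicate for 24 h to 0.25, 0.5 or 1 µM compound, with or without PTIO. Lysates (20 µg/lane) were run on 7.5% SDS-PAGE, blotted to PVDF and blocked in 5% milk. HRP secondaries with ECL detection; bands quantified by densitometry against β-actin or GAPDH. Three separate experiments, mean ± SD.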

Series [3] concerns HCT-8. Kind of series: Inhibition of ERK protein phosphorylation in human HCT8 cells at 0.25 to 1 uM incubated for 24 hrs by Western blotting method. It is filed as cell-based. A digest of the protocol: as §1
For series [4], the system named is HCT-8. Kind of series: Inhibition of P-gp protein expression in FU-resistant human HCT8 cells at 0.25 to 1 uM incubated for 24 hrs by Western blotting method. It counts as functional, cell-based. In short, it runs like this: as §1
Background: Immunoblotting shows a protein as a band on a membrane.

For series [5], the system named is HCT-8. The series is described as follows: Inhibition of BCRP protein expression in FU-resistant human HCT8 cells at 0.25 to 1 uM incubated for 24 hrs by Western blotting method. It is filed as functional, cell-based. In short, it runs like this: as §1
Series [6] deals with T1, Broad substrate specificity ATP-binding cassette transporter ABCG2 (Homo sapiens, UniProt Q9UNQ0).
T1 sequence (Q9UNQ0 whole entry): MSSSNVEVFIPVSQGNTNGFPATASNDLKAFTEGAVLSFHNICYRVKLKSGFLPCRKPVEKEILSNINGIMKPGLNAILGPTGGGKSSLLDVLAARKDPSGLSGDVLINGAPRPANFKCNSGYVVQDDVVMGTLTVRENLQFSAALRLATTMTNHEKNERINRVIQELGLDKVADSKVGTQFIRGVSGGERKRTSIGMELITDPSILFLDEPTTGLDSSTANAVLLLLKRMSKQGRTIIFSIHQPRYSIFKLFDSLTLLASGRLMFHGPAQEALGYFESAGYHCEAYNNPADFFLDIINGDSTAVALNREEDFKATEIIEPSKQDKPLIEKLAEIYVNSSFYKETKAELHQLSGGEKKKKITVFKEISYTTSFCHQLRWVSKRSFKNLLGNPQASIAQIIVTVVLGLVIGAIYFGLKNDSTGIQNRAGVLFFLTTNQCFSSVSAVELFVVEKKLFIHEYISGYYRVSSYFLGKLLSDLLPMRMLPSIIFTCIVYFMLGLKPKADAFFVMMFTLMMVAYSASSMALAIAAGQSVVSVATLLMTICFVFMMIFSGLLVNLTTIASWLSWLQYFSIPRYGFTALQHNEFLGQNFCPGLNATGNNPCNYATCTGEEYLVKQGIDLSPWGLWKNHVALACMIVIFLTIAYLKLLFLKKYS
Kind of series: Induction of nitrosylation of BCRP protein in FU-resistant human HCT8 cells at 0.25 to 1 uM incubated for 24 hrs by Western blotting method. It counts as cell-based. Conditions: hct-8, 24 h. In short, it runs like this: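 HCT-8/5-FU cells (1 × 10^6) treated in duplicate for 24 h with 0.25, 0.5 or 1 µM test compound or 1 µM reference, with or without PTIO. Lysates immunoprecipitated overnight at 4 °C with anti-nitrotyrosine antibody on protein G beads. Eluates blotted with specific anti-Pgp, anti-MRP1 or anti-BCRP antibodies and quantified by densitometry. Mean ± SD of three experiments.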

The nature of series [7]: Toxicity in male ICR mouse assessed as mouse mortality at 2.38 x 10^3 umol/kg administered as single dose via oral gavage measured up to 14 days post treatment. It is filed as organism-based. The settings on record: in vivo. In short, it runs like this: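 Female or male adult ICR mice, 10 per sex group, were randomised and given a single oral gavage dose of 2,000 mg/kg in cremophor-EL/DMSO/PBS (1:1:8). Total mortality was recorded over days 1–14, and body weight on days 0, 7 and 14 as mean ± SD.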

In series [8] the test system is Mus musculus. Kind of series: Toxicity in female ICR mouse assessed as body weight level at 2.38 x 10^3 umol/kg administered as single dose via oral gavage measured on day 7 post treatment (reference value: 19.8 +/- 0.92 g). It counts as organism-based. Conditions: in vivo.
Series [9] deals with Mus musculus. Kind of series: Toxicity in nude BALB/c mouse xenografted with FU-resistant human HCT8 cells assessed as abnormal color changes in liver at 17.8 to 35.7 umol/kg administered as via oral gavage daily for 21 days. The settings on record: in vivo, 504 h. It counts as organism-based, HCT-8. In short, it runs like this:
(§2)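 Male BALB/c nude mice aged 6-8 weeks, implanted s.c. in the right flank with HCT-8/5-FU cells (2 × 10^6). Once tumors reached 180-200 mm3 (days 9-11), randomized to daily gavage for 21 days in cremophor-EL/DMSO/PBS (1:1:8), 0.2 mL. At the end, liver, kidney, lung and heart checked for size, colour and weight. n = 8 per group.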
(In general: Xenograft models place foreign cells or tissue in a host animal.)

For series [10], the system named is Mus musculus. The series is described as follows: Toxicity in nude BALB/c mouse xenografted with FU-resistant human HCT8 cells assessed as abnormal color changes in kidney at 17.8 to 35.7 umol/kg administered as via oral gavage daily for 21 days. It counts as organism-based, HCT-8. Conditions: in vivo, 504 h. A digest of the protocol:
as §2

The subject of series [11] is Mus musculus. Kind of series: Toxicity in nude BALB/c mouse xenografted with FU-resistant human HCT8 cells assessed as abnormal size changes in heart at 17.8 to 35.7 umol/kg administered as via oral gavage daily for 21 days. It is filed as organism-based, HCT-8. Conditions: in vivo, 504 h. A digest of the protocol:
as §2

The test system of series [12] is Mus musculus. Kind of series: Toxicity in nude BALB/c mouse xenografted with FU-resistant human HCT8 cells assessed as abnormal weight changes in heart at 17.8 to 35.7 umol/kg administered as via oral gavage daily for 21 days. The settings on record: in vivo, 504 h. It is filed as organism-based, HCT-8. In short, it runs like this:
as §2

For series [13], the system named is Mus musculus. Kind of series: Toxicity in nude BALB/c mouse xenografted with FU-resistant human HCT8 cells assessed as abnormal size changes in heart at 59.4 umol/kg administered as via oral gavage daily for 21 days. It counts as organism-based, HCT-8. The settings on record: in vivo, 504 h. In short, it runs like this: as §2
Series [14] has as its system Mus musculus. The series is described as follows: Toxicity in nude BALB/c mouse xenografted with FU-resistant human HCT8 cells assessed as abnormal weight changes in liver at 59.4 umol/kg administered as via oral gavage daily for 21 days. It counts as organism-based, HCT-8. Conditions: in vivo, 504 h. A digest of the protocol: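 Male BALB/c nude mice, 6-8 weeks old, inoculated s.c. in right flank with HCT-8/5-FU cells (2 × 10^6/mouse). Once tumors reached 180-200 mm3 (9-11 days post-implantation), mice were randomized and dosed by gavage daily for 21 consecutive days in cremophor-EL/DMSO/PBS (1:1:8) (vehicle alone 0.2 mL). Body weights recorded on day 1 and day 21. Organ size, color and weights were inspected for liver, kidney, lung and heart. n = 8 per group; mean ± SD.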

For series [15], the system named is HCT-8. The series is described as follows: Inhibition of HIF-1alpha protein expression in human HCT8 cells at 1 uM incubated for 24 hrs by Western blotting method. It is filed as functional, cell-based. In short, it runs like this:
as §1

In series [16] the test system is HCT-8. The series is described as follows: Inhibition of ERK protein phosphorylation in human HCT8 cells at 1 uM incubated for 24 hrs by Western blotting method. It counts as cell-based. In short, it runs like this: as §1
In series [17] the test system is Mus musculus. The series is described as follows: Toxicity in nude BALB/c mouse xenografted with FU-resistant human HCT8 cells assessed as abnormal color changes in lung at 59.4 umol/kg administered as via oral gavage daily for 21 days. It is filed as organism-based, HCT-8. The settings on record: in vivo, 504 h. A digest of the protocol:
as §2

Series [18] concerns Mus musculus. The series is described as follows: Toxicity in nude BALB/c mouse xenografted with FU-resistant human HCT8 cells assessed as abnormal size changes in liver at 59.4 umol/kg administered as via oral gavage daily for 21 days. The settings on record: in vivo, 504 h. It counts as organism-based, HCT-8. In short, it runs like this: as §2

Chain of RAC-alpha serine/threonine-protein kinase (Homo sapiens) (P31749 whole entry): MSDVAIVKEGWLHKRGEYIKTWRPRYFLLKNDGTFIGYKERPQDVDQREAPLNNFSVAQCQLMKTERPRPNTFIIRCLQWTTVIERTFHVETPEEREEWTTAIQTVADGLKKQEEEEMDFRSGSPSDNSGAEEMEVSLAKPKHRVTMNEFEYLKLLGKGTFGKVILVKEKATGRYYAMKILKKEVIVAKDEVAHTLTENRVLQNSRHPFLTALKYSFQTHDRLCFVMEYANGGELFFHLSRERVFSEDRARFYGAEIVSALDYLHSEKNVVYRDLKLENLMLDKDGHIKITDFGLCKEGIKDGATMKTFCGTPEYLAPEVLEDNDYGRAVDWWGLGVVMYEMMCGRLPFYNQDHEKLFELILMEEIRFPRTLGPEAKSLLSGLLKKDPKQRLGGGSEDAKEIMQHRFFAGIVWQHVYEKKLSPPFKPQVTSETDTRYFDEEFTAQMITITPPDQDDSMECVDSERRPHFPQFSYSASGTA

The term mortality denotes the share of the test organisms that died. For the compound `CC1(C)CC[C@]2(C(=O)NCC(=O)OCC#CCOc3no[n+]([O-])c3S(=O)(=O)c3ccccc3)CC[C@]3(C)[C@H](C(=O)C=C4[C@@]5(C)C=C(C#N)C(=O)C(C)(C)[C@@H]5CC[C@]43C)[C@@H]2C1`, the inhibition result with HCT-8 [1] is “inactive”. For the same compound, the inhibition entry (in series [2]; with HCT-8 [3]; with HCT-8 [4]; with HCT-8 [5]) was “Dose-dependent effect” throughout. The Activity entry in [6] is given as “Dose-dependent effect”; with Mus musculus [8], 25 g; in the series on Mus musculus [9], “Non-toxic”; with Mus musculus [10], “Non-toxic”; in the series on Mus musculus [11], “Non-toxic”; in the series on Mus musculus [12] it was “Non-toxic”. Besides, the mortality at 336 h in series [7] stood at 0%.
As to `COC(=O)[C@]12CCC(C)(C)C[C@H]1[C@H]1C(=O)C=C3[C@@]4(C)C=C(C#N)C(=O)C(C)(C)[C@@H]4CC[C@@]3(C)[C@]1(C)CC2` [BARDOXOLONE METHYL], the Activity result in the series on Mus musculus [13], with Mus musculus [14], with Mus musculus [17] and in the series on Mus musculus [18] was “Non-toxic” each time. The inhibition entry in the series on HCT-8 [15] and in the series on HCT-8 [16] was “Active” throughout.

For the origin of these results see ChEMBL document CHEMBL3414437, “Synthesis of CDDO-amino acid-nitric oxide donor trihybrids as potential antitumor agents against both drug-sensitive and drug-resistant colon cancer” (J Med Chem, 2015).
